PMC3480199 (Journal of medicinal chemistry, 2012)
Like-named read-outs stand apart in the source and are kept apart here.

Columns and labels:
T. brucei cells = experiment: Protein synthesis inhibition assay; format: cell-based, Trypanosoma brucei; details: 4 h, concentrations 1 to 16 times the 48 hour EC50
Summary of the method: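 Mid-log bloodstream-form T. brucei (5×10^5 cells/well) in HMI-9 medium, given test compound in triplicate and preincubated 15 min, with a no-drug control on each plate. Cells cultured with 3H-histidine; filters counted by scintillation.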

[1] = target: T1, human mitochondrial MetRS (Homo sapiens, UniProt Q96GW9); experiment: Human mitochondrial methionyl-tRNA synthetase aminoacylation assay; format: biochemical
T1 sequence (Q96GW9 30-593): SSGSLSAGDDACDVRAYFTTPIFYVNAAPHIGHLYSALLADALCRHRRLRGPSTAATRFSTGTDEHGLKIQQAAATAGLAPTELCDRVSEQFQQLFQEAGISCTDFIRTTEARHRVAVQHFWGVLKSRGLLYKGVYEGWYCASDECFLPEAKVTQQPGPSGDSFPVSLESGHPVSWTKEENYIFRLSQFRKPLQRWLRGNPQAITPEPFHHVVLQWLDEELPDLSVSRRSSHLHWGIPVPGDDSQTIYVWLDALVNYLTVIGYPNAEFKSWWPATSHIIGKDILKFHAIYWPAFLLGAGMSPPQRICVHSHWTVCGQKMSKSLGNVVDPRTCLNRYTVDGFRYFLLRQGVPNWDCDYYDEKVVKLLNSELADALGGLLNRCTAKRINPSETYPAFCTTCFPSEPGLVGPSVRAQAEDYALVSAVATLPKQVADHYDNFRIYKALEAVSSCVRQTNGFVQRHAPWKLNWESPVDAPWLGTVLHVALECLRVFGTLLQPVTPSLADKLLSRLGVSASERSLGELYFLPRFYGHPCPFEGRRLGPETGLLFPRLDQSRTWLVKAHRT
Summary of the method: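 Recombinant enzyme (20 nM) preincubated 15 min with 12 serial two-fold dilutions of test compound in 50 mM Tris-HCl pH 8.0, 2.5 mM MgCl2, 2.5 mM KCl, 0.2 mM spermine, 0.2 mg/mL BSA, 2.5 mM DTT, 1 U/mL pyrophosphatase. Started with 200 μg/mL E. coli tRNA, 2.5 mM ATP, 250 nM [3H]methionine; 120 min, 37°C. Filtered, TCA-washed, scintillation-counted in quadruplicate; IC50 by sigmoidal nonlinear regression.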

[2] = test system: CRL-8155 human lymphoblast cell line; experiment: Mammalian cell growth inhibition assay; format: cell-based; details: CRL8155, 48 h, read-out: CRL-8155 IC50
T. brucei rhodesiense = experiment: Efficacy studies in mice; format: in vivo; details: 50 mg/kg oral every 12 h for 4 days
MDR1-MDCKII cells [3] = experiment: MDR1-MDCKII assay; details: 3 μM
MDR1-MDCKII cells [4] = details: dog, MDCK-MDR1, 60 min, 3 μM

**Q.** With `C[C@@H]1C[C@@H]([C@H](O)CC2CC(=O)NC(=O)C2)C(=O)[C@@H](C)C1` [cycloheximide] as the compound, how does the “Incorporation of 3H-amino acid into proteins” value (from here on “Incorporation”) (T. brucei cells) read?
**A.** dose dependent decrease

**Q.** Which IC50 [1] does the source give for `O=C(NCCCNCc1cc(Cl)cc(Cl)c1)Nc1cccc(O)c1` [Compound 17] here?
**A.** 5.43 µM

**Q.** And the IC50 [2]?
**A.** 12 µM

**Q.** Which IC50 [1] does the source give for `COc1cc(Cl)cc(CNCCCNC(=O)Nc2ccsc2)c1` [Compound 27, 1-[3-(3-Chloro-5-methoxy-benzylamino)-propyl]-3-thiophen-3-yl-urea] here?
**A.** 6.59 µM

**Q.** And the IC50 [2]?
**A.** 22 µM

**Q.** For `O=C(NCCCNCc1cc(Cl)cc(Cl)c1)Nc1ccsc1` [Compound 26, 1-[3-(3,5-Dichloro-benzylamino)-propyl]-3-thiophen-3-yl-urea], which IC50 [1] is on record?
**A.** 4.35 µM

**Q.** And the Extension of survival (T. brucei rhodesiense)?
**A.** 1 days

**Q.** And the “Toxicity in treated mice” value (T. brucei rhodesiense)?
**A.** No toxicity

**Q.** And the IC50 [2]?
**A.** 12 µM

**Q.** And the “Incorporation” value (T. brucei cells)?
**A.** dose dependent decrease

**Q.** How did the “Incorporation” value (T. brucei cells) turn out when `NCCCC(N)(C(=O)O)C(F)F` (stereo not shown) [DFMO, difluoromethylornithine] was run?
**A.** did not result in a dose dependent decrease

**Q.** How did the “AQ (typical control value)” value (MDR1-MDCKII cells [3]) turn out when `CC(C)CN(C[C@@H](O)[C@H](Cc1ccccc1)NC(=O)O[C@H]1CCOC1)S(=O)(=O)c1ccc(N)cc1` [Amprenavir] was run?
**A.** > 0.5

**Q.** How did the IC50 [1] turn out when `O=C(NCCCNCc1cc(Cl)cc(Cl)c1)Nc1cccs1` [Compound 28] was run?
**A.** 3.06 µM

**Q.** And the IC50 [2]?
**A.** 9.5 µM

**Q.** `Oc1cc(NCCCNCc2cc(Cl)cc(Cl)c2)nc2ccccc12` [Compound 1] was tested. Which “Incorporation” value (T. brucei cells) did it give?
**A.** dose dependent decrease

**Q.** For `O=C(NCCCNCc1cc(Cl)cc(Cl)c1)Nc1ccccc1` [Compound 2, 1-(3-(3,5-Dichlorobenzylamino)propyl)-3-phenylurea], which IC50 [1] is on record?
**A.** > 10 µM

**Q.** And the “Selectivity Index Human IC50 / T. brucei IC50” value ([1]; human mitochondrial MetRS IC50 over T. brucei MetRS IC50)?
**A.** >175

**Q.** What about the IC50 [2] of the same compound?
**A.** 12 µM

**Q.** Which results are given for `COc1cc(Cl)cc(CNCCCNC(=O)Nc2ccccc2)c1` [Compound 4]?
**A.** IC50 [1]: 8.35 µM; IC50 [2]: 20 µM

**Q.** With `CC(C)NCC(O)COc1cccc2ccccc12` (stereo not shown) [Propranolol] as the compound, how does the “AQ (typical control value)” value (MDR1-MDCKII cells [4]) read?
**A.** < 0.5

**Q.** For `O=C(NCCCNCc1cc(Cl)cc(Cl)c1)Nc1cccc(F)c1` [Compound 18], which IC50 [1] is on record?
**A.** 4.25 µM

**Q.** And the IC50 [2]?
**A.** 43.2 µM

**Q.** `O=C(NCCCNCc1cc(Cl)cc(Cl)c1)Nc1ccccc1O` [Compound 16] was tested. Which IC50 [1] did it give?
**A.** 3.72 µM

**Q.** And the IC50 [2]?
**A.** > 20 µM
